Experimental data from article PMC9073132 (Journal of Pharmaceutical Analysis, 2021).
Like-named read-outs stand apart in the source and are kept apart here.

Format: in vivo, Wistar rats
Conditions: for Detection in rat plasma samples over the sampling period (LC-MS/MS quantitation): concentrations lower than LLOQ
Method in brief: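 Male Wistar rats (200 ± 20 g) were acclimated 7 days with food and water ad libitum. Crude extract, predissolved in 0.5% DMSO and dispersed in 5 mg/mL sodium carboxymethylcellulose, was given intragastrically at 200 mg/kg. Heparinized blood was taken on ice at 0–24 h (12 points) and spun; plasma was held at −20 °C. Plasma (100 μL) plus IS was extracted with ethyl acetate, then 14 bufadienolides quantified by UHPLC-MS/MS against LLOQ.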

[1] = rat plasma, intragastric crude VB extract 200 mg/kg, n=4
[2] = male, Wistar, rat, plasma, po, 200 mg/kg
[3] = intragastric crude VB extract 200 mg/kg

| Compound | AUC(0-t) [1] [µg·h/mL] | Cmax [1] [ng/mL] | MRT(0-t) [1] [h] | Tmax [1] [h] | t1/2 [1] [h] | AUC(0-t) [2] [µg·h/mL] | Cmax [2] [ng/mL] | MRT last [2] [h] | Tmax [2] [h] | half-life [2] [h] | Detection in rat plasma samples over the sampling period (LC-MS/MS quantitation) [3] |
| --- | --- | --- | --- | --- | --- | --- | --- | --- | --- | --- | --- |
| C[C@]12CC[C@H](O)C[C@H]1CC[C@@H]1[C@@H]2C(=O)[C@H](O)[C@]2(C)[C@@H](c3ccc(=O)oc3)CC[C@]12O [CS01, pseudobufarenogin] | 0.276956 ± 0.060642 | 67.225 ± 14.218 | 4.614 ± 0.481 | 0.75 ± 0 | 3.944 ± 1.276 |  |  |  |  |  |  |
| C[C@]12CC[C@H](O)C[C@H]1CC[C@@H]1[C@@H]2[C@H](O)C(=O)[C@]2(C)[C@@H](c3ccc(=O)oc3)CC[C@]12O [CS03, arenobufagin] | 1.487316 ± 0.407361 | 466.5 ± 116.920 | 3.338 ± 1.011 | 0.938 ± 0.125 | 4.537 ± 2.442 |  |  |  |  |  |  |
| C[C@]12CC[C@H]3[C@@H](CC[C@]4(O)C[C@@H](O)CC[C@]34C=O)[C@@]1(O)CC[C@@H]2c1ccc(=O)oc1 [CS04, hellebrigenin] | 0.104246 ± 0.020661 | 13.35 ± 2.243 | 6.478 ± 1.035 | 1.438 ± 0.657 | 4.884 ± 2.116 |  |  |  |  |  |  |
| CC(=O)O[C@H]1[C@H]2O[C@]23[C@@H]2CC[C@]4(O)C[C@@H](O)CC[C@]4(C=O)[C@H]2CC[C@]3(C)[C@H]1c1ccc(=O)oc1 [CS11, 19-oxocinobufotalin] | 0.003669 ± 0.000511 | 2.752 ± 0.814 | 0.942 ± 0.05 | 0.562 ± 0.239 | 2.614 ± 2.802 |  |  |  |  |  |  |
| C[C@]12CC[C@H](O)C[C@@]1(O)CC[C@@H]1[C@@H]2CC[C@]2(C)[C@@H](c3ccc(=O)oc3)CC[C@]12O [CS14, telocinobufagin] |  |  |  |  |  | 0.00722 ± 0.000428 | 4.84 ± 1.09 | 0.932 ± 0.129 | 0.521 ± 0.315 | 1.88 ± 1.19 |  |
| CC(=O)O[C@H]1C[C@]2(O)[C@@H]3CC[C@@H]4C[C@@H](O)CC[C@]4(C)[C@H]3CC[C@]2(C)[C@H]1c1ccc(=O)oc1 [CS15, bufotalin] |  |  |  |  |  |  |  |  |  |  | not detected |
| C[C@]12CC[C@H]3[C@@H](CC[C@@H]4C[C@@H](O)CC[C@@]43C=O)[C@]13O[C@@H]3CC2c1ccc(=O)oc1 (stereo partly drawn) [CS16, resibufagin] |  |  |  |  |  |  |  |  |  |  | not detected |
| CC(=O)O[C@H]1[C@H]2O[C@]23[C@@H]2CC[C@@H]4C[C@@H](O)CC[C@]4(C=O)[C@H]2CC[C@]3(C)[C@H]1c1ccc(=O)oc1 [CS17, 19-oxocinobufagin] |  |  |  |  |  |  |  |  |  |  | not detected |
| CC(=O)O[C@H]1[C@H]2O[C@]23[C@@H]2CC[C@]4(O)C[C@@H](O)CC[C@]4(C)[C@H]2CC[C@]3(C)[C@H]1c1ccc(=O)oc1 [CS19, cinobufotalin] |  |  |  |  |  |  |  |  |  |  | not detected |
| C[C@]12CC[C@H](O)C[C@H]1CC[C@@H]1[C@@H]2CC[C@]2(C)[C@@H](c3ccc(=O)oc3)CC[C@]12O [CS21, bufalin] |  |  |  |  |  | 0.017 ± 0.00176 | 7.08 ± 1.85 | 1.48 ± 0.115 | 0.396 ± 0.292 | 1.77 ± 0.821 |  |
| C[C@]12CC[C@H](O)C[C@H]1CC[C@@H]1[C@@H]2CC[C@]2(C)[C@@H](c3ccc(=O)oc3)C[C@H]3O[C@]132 [CS22, resibufogenin] |  |  |  |  |  | 0.00453 ± 0.000701 | 3.79 ± 3.78 | 0.836 ± 0.141 | 0.333 ± 0.204 | 1.2 ± 0.477 |  |
| CC(=O)O[C@H]1[C@H]2O[C@]23[C@@H]2CC[C@@H]4C[C@@H](O)CC[C@]4(C)[C@H]2CC[C@]3(C)[C@H]1c1ccc(=O)oc1 [CS23, cinobufagin] |  |  |  |  |  | 0.0052 ± 0.00283 | 7.29 ± 10.4 | 0.913 ± 0.23 | 0.833 ± 0.825 | 1.32 ± 0.526 |  |
| C[C@]12CC[C@H](O)C[C@H]1CC[C@@H]1[C@@H]2CC[C@]2(C)[C@@H](c3ccc(=O)oc3)[C@@H](O)[C@H]3O[C@]132 [CS30, desacetylcinobufagin] |  |  |  |  |  | 0.104 ± 0.00606 | 24.1 ± 2.27 | 4.67 ± 1.01 | 0.875 ± 0.25 | 10.8 ± 5.24 |  |
| C[C@]12CC[C@H](O)C[C@H]1CC[C@@H]1[C@@H]2[C@H](O)C[C@]2(C)[C@@H](c3ccc(=O)oc3)CC[C@]12O [CS36, gamabufotalin] |  |  |  |  |  | 0.223 ± 0.0113 | 84.4 ± 4 | 2.5 ± 0.603 | 0.812 ± 0.125 | 2.82 ± 1.27 |  |
